Measurements collected from several papers.
CDK7 with cyclin H: Cyclin-dependent kinase 7, with cyclin H (CDK7, Homo sapiens, UniProt P50613)
CDK7: Cyclin-dependent kinase 7 (CDK7, Homo sapiens, UniProt P50613)

SMILES	target	assay	conditions	quantity	result
COc1cc2occc2c2oc(=O)ccc12	CDK7 with cyclin H	enzyme activity, inhibitor, ADP detection	10 µM	inhibition	-29.9%
Cc1nn(C)cc1-c1nc2c(N3CCN(Cc4ccc(Cl)cc4)CC3)c(Cl)cnc2[nH]1	CDK7	binding, competition with immobilised ligand	1 µM	remaining binding	100%
Cn1cc(-c2cc(F)cc(N3CCn4c(cc5c4CCCC5)C3=O)c2CO)cc(Nc2ccc(N3CCN(C4COC4)CC3)cn2)c1=O	CDK7 with cyclin H	enzyme activity, inhibitor	0.1 µM	inhibition	4%
C[C@]12CC[C@H](O)CC1=CC[C@@H]1[C@@H]2CC[C@]2(C)C(=O)CC[C@@H]12	CDK7 with cyclin H	enzyme activity, inhibitor, ADP detection	10 µM	inhibition	-2%
Cn1cncc1[C@](O)(COc1ccc(C#N)cc1-c1ccc(OC(F)(F)F)cc1)c1ccc(C#N)cc1	CDK7	cell-free assay, competition with immobilised ligand	1 µM	remaining binding	95%
Nc1ncc(-c2nc(N3CCOCC3)nc(N3CCOCC3)n2)c(C(F)F)n1	CDK7	binding, competition with immobilised ligand	10 µM	remaining binding	56%
CCN1CCN(Cc2ccc(C(=O)Nc3ccc(C)c(Oc4ccc5c(c4)CC(=O)N5)c3)cc2C(F)(F)F)CC1	CDK7	binding, competition with immobilised ligand	1 µM	remaining binding	84%
Cn1cc(-c2cccc(N3CCc4c(sc5c4CC(C)(C)C5)C3=O)c2CO)cc(Nc2ccncn2)c1=O	CDK7 with cyclin H	enzyme activity, inhibitor	1 µM	inhibition	-11%
COc1ncccc1-c1cnn2ccc(N3CCN(C(=O)OC(C)C)CC3)nc12	CDK7	binding, competition with immobilised ligand	1 µM	remaining binding	100%
CNC(=O)Oc1ccc2c(c1)[C@]1(C)CCN(C)[C@@H]1N2C	CDK7 with cyclin H	enzyme activity, inhibitor, ADP detection	10 µM	inhibition	-4.5%
